{"source": "ChEMBL document CHEMBL1139342", "about": "“Antibacterial 5'-O-(N-dipeptidyl)-sulfamoyladenosines” (2009)", "format_in_all_cases": "functional", "key": {"Escherichia coli [1]": {"test_system": "Escherichia coli", "experiment": "Antibacterial activity against Escherichia coli delta ABN mutant lacking peptidase A, B, N at 30 nmol after 16 to 20 hrs", "how_it_was_run": "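Agar diffusion test. A soft Mueller–Hinton agar lawn (0.75% agar) seeded with bacteria was poured over Mueller–Hinton agar (1.5% agar). Once the agar set, 5 µL drops of compound in milliQ water (30 nmol per drop) were applied and left to dry. Plates were incubated at 37 °C for 16–20 h. Inhibition zone area was recorded in mm² as mean ± SD of triplicates.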"}, "Escherichia coli [2]": {"test_system": "Escherichia coli", "experiment": "Antibacterial activity against wild type Escherichia coli at 30 nmol after 16 to 20 hrs", "how_it_was_run": "(§1)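 Agar overlay diffusion assay: soft Mueller–Hinton agar (0.75% agar) seeded with bacteria poured over Mueller–Hinton agar (1.5% agar). Once set, 5 µL drops of compound in milliQ water were applied (30 nmol per drop, or 1.2 nmol for the reference compound) and allowed to dry. Plates were incubated at 37 °C for 16–20 h. Inhibition zone area was read in mm², triplicate per compound–dose.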"}, "Staphylococcus aureus [3]": {"test_system": "Staphylococcus aureus", "experiment": "Antibacterial activity against Staphylococcus aureus ATCC 25923 at 30 nmol after 16 to 20 hrs", "how_it_was_run": "as §1"}, "Enterococcus faecalis [4]": {"test_system": "Enterococcus faecalis", "experiment": "Antibacterial activity against Enterococcus faecalis ATCC 29212 at 30 nmol after 16 to 20 hrs", "how_it_was_run": "as §1"}, "Escherichia coli [5]": {"test_system": "Escherichia coli", "experiment": "Antibacterial activity against wild type Escherichia coli at 1.2 nmol after 16 to 20 hrs", "how_it_was_run": "as §1"}, "Staphylococcus aureus [6]": {"test_system": "Staphylococcus aureus", "experiment": "Antibacterial activity against Staphylococcus aureus ATCC 25923 at 1.2 nmol after 16 to 20 hrs", "how_it_was_run": "as §1"}, "Enterococcus faecalis [7]": {"test_system": "Enterococcus faecalis", "experiment": "Antibacterial activity against Enterococcus faecalis ATCC 29212 at 1.2 nmol after 16 to 20 hrs", "how_it_was_run": "as §1"}}, "note": "Where a SMILES comes first, the peptide text is derived from it. The star is where a group is joined. AspNHSO2(5'-O-Ado) = Nc1ncnc2c1ncn2[C@@H]1O[C@H](COS(=O)(=O)NC(=O)[C@H](CC(=O)O)N*)[C@@H](O)[C@H]1O", "data": [{"smiles": "C[C@H](N)C(=O)N[C@@H](C)C(=O)NS(=O)(=O)OC[C@H]1O[C@@H](n2cnc3c(N)ncnc32)[C@H](O)[C@@H]1O", "values": [{"measurement": "inhibition zone (IZ)", "setting": "Escherichia coli [1]", "value": 0, "unit": "mm2"}, {"measurement": "inhibition zone (IZ)", "setting": "Escherichia coli [2]", "value": 25.3, "unit": "mm2"}, {"measurement": "inhibition zone (IZ)", "setting": "Staphylococcus aureus [3]", "value": 0, "unit": "mm2"}, {"measurement": "inhibition zone (IZ)", "setting": "Enterococcus faecalis [4]", "value": 56.9, "unit": "mm2"}]}, {"smiles": "CSCC[C@H](NC(=O)[C@@H](N)CCSC)C(=O)NS(=O)(=O)OC[C@H]1O[C@@H](n2cnc3c(N)ncnc32)[C@H](O)[C@@H]1O", "values": [{"measurement": "inhibition zone (IZ)", "setting": "Escherichia coli [2]", "value": 0, "unit": "mm2"}, {"measurement": "inhibition zone (IZ)", "setting": "Staphylococcus aureus [3]", "value": 0, "unit": "mm2"}, {"measurement": "inhibition zone (IZ)", "setting": "Enterococcus faecalis [4]", "value": 83.9, "unit": "mm2"}]}, {"smiles": "Nc1ncnc2c1ncn2[C@@H]1O[C@H](COS(=O)(=O)NC(=O)[C@H](Cc2ccccc2)NC(=O)[C@@H](N)Cc2ccccc2)[C@@H](O)[C@H]1O", "values": [{"measurement": "inhibition zone (IZ)", "setting": "Escherichia coli [1]", "value": 19.6, "unit": "mm2"}, {"measurement": "inhibition zone (IZ)", "setting": "Escherichia coli [2]", "value": 18.4, "unit": "mm2"}, {"measurement": "inhibition zone (IZ)", "setting": "Staphylococcus aureus [3]", "value": 0, "unit": "mm2"}, {"measurement": "inhibition zone (IZ)", "setting": "Enterococcus faecalis [4]", "value": 26.8, "unit": "mm2"}]}, {"smiles": "NCCCC[C@H](N)C(=O)N[C@@H](Cc1c[nH]c2ccccc12)C(=O)NS(=O)(=O)OC[C@H]1O[C@@H](n2cnc3c(N)ncnc32)[C@H](O)[C@@H]1O", "values": [{"measurement": "inhibition zone (IZ)", "setting": "Escherichia coli [2]", "value": 0, "unit": "mm2"}, {"measurement": "inhibition zone (IZ)", "setting": "Staphylococcus aureus [3]", "value": 0, "unit": "mm2"}, {"measurement": "inhibition zone (IZ)", "setting": "Enterococcus faecalis [4]", "value": 0, "unit": "mm2"}]}, {"smiles": "CC(C)C[C@H](NC(=O)[C@@H](N)CCC(=O)O)C(=O)NS(=O)(=O)OC[C@H]1O[C@@H](n2cnc3c(N)ncnc32)[C@H](O)[C@@H]1O", "values": [{"measurement": "inhibition zone (IZ)", "setting": "Escherichia coli [2]", "value": 0, "unit": "mm2"}, {"measurement": "inhibition zone (IZ)", "setting": "Staphylococcus aureus [3]", "value": 0, "unit": "mm2"}, {"measurement": "inhibition zone (IZ)", "setting": "Enterococcus faecalis [4]", "value": 0, "unit": "mm2"}]}, {"smiles": "CSCC[C@H](N)C(=O)N[C@@H](CC(=O)O)C(=O)NS(=O)(=O)OC[C@H]1O[C@@H](n2cnc3c(N)ncnc32)[C@H](O)[C@@H]1O", "values": [{"measurement": "inhibition zone (IZ)", "setting": "Escherichia coli [1]", "value": 31.5, "unit": "mm2"}, {"measurement": "inhibition zone (IZ)", "setting": "Escherichia coli [2]", "value": 12.6, "unit": "mm2"}, {"measurement": "inhibition zone (IZ)", "setting": "Staphylococcus aureus [3]", "value": 0, "unit": "mm2"}, {"measurement": "inhibition zone (IZ)", "setting": "Enterococcus faecalis [4]", "value": 63.7, "unit": "mm2"}]}, {"smiles": "CC(C)C[C@H](NC(=O)[C@@H]1CCCN1)C(=O)NS(=O)(=O)OC[C@H]1O[C@@H](n2cnc3c(N)ncnc32)[C@H](O)[C@@H]1O", "values": [{"measurement": "inhibition zone (IZ)", "setting": "Escherichia coli [2]", "value": 0, "unit": "mm2"}, {"measurement": "inhibition zone (IZ)", "setting": "Staphylococcus aureus [3]", "value": 0, "unit": "mm2"}, {"measurement": "inhibition zone (IZ)", "setting": "Enterococcus faecalis [4]", "value": 0, "unit": "mm2"}]}, {"smiles": "C[C@H](NC(=O)[C@@H]1CCCN1)C(=O)NS(=O)(=O)OC[C@H]1O[C@@H](n2cnc3c(N)ncnc32)[C@H](O)[C@@H]1O", "values": [{"measurement": "inhibition zone (IZ)", "setting": "Escherichia coli [1]", "value": 0, "unit": "mm2"}, {"measurement": "inhibition zone (IZ)", "setting": "Escherichia coli [2]", "value": 18.4, "unit": "mm2"}, {"measurement": "inhibition zone (IZ)", "setting": "Staphylococcus aureus [3]", "value": 0, "unit": "mm2"}, {"measurement": "inhibition zone (IZ)", "setting": "Enterococcus faecalis [4]", "value": 0, "unit": "mm2"}]}, {"smiles": "CSCC[C@H](N)C(=O)N[C@@H](CCCNC(=N)N)C(=O)N[C@H](C(=O)NCC(=O)N[C@@H](CC(N)=O)C(=O)N[C@@H](C)C(=O)N[C@@H](CC(=O)O)C(=O)NS(=O)(=O)OC[C@H]1O[C@@H](n2cnc3c(N)ncnc32)[C@H](O)[C@@H]1O)[C@@H](C)O", "note": "(H-MRTGNA-{AspNHSO2(5'-O-Ado)})", "values": [{"measurement": "inhibition zone (IZ)", "setting": "Escherichia coli [5]", "value": 46.7, "unit": "mm2"}, {"measurement": "inhibition zone (IZ)", "setting": "Staphylococcus aureus [6]", "value": 0, "unit": "mm2"}, {"measurement": "inhibition zone (IZ)", "setting": "Enterococcus faecalis [7]", "value": 0, "unit": "mm2"}]}, {"smiles": "C[C@H](N)C(=O)NS(=O)(=O)OC[C@H]1O[C@@H](n2cnc3c(N)ncnc32)[C@H](O)[C@@H]1O", "note": "[ALASA]", "values": [{"measurement": "inhibition zone (IZ)", "setting": "Escherichia coli [1]", "value": 42.3, "unit": "mm2"}, {"measurement": "inhibition zone (IZ)", "setting": "Escherichia coli [2]", "value": 46.3, "unit": "mm2"}, {"measurement": "inhibition zone (IZ)", "setting": "Staphylococcus aureus [3]", "value": 35, "unit": "mm2"}, {"measurement": "inhibition zone (IZ)", "setting": "Enterococcus faecalis [4]", "value": 44.7, "unit": "mm2"}]}, {"smiles": "CC(C)C[C@H](N)C(=O)NS(=O)(=O)OC[C@H]1O[C@@H](n2cnc3c(N)ncnc32)[C@H](O)[C@@H]1O", "note": "[LEUSA]", "values": [{"measurement": "inhibition zone (IZ)", "setting": "Escherichia coli [1]", "value": 66, "unit": "mm2"}, {"measurement": "inhibition zone (IZ)", "setting": "Escherichia coli [2]", "value": 25.4, "unit": "mm2"}, {"measurement": "inhibition zone (IZ)", "setting": "Staphylococcus aureus [3]", "value": 0, "unit": "mm2"}, {"measurement": "inhibition zone (IZ)", "setting": "Enterococcus faecalis [4]", "value": 26.9, "unit": "mm2"}]}, {"smiles": "C/C(=C\\C(=O)OCCCCCCCCC(=O)O)C[C@@H]1OC[C@H](C[C@@H]2O[C@H]2[C@@H](C)[C@H](C)O)[C@@H](O)[C@H]1O", "note": "[MUPIROCIN]", "values": [{"measurement": "inhibition zone (IZ)", "setting": "Escherichia coli [1]", "value": 52.7, "unit": "mm2"}, {"measurement": "inhibition zone (IZ)", "setting": "Escherichia coli [2]", "value": 38.5, "unit": "mm2"}, {"measurement": "inhibition zone (IZ)", "setting": "Staphylococcus aureus [3]", "value": ">490.93", "unit": "mm2"}, {"measurement": "inhibition zone (IZ)", "setting": "Enterococcus faecalis [4]", "value": 89.4, "unit": "mm2"}]}, {"smiles": "Nc1ncnc2c1ncn2[C@@H]1O[C@H](COS(=O)(=O)NC(=O)[C@@H](N)Cc2ccccc2)[C@@H](O)[C@H]1O", "note": "[PHESA]", "values": [{"measurement": "inhibition zone (IZ)", "setting": "Escherichia coli [1]", "value": 52.7, "unit": "mm2"}, {"measurement": "inhibition zone (IZ)", "setting": "Escherichia coli [2]", "value": 38.5, "unit": "mm2"}, {"measurement": "inhibition zone (IZ)", "setting": "Staphylococcus aureus [3]", "value": 0, "unit": "mm2"}, {"measurement": "inhibition zone (IZ)", "setting": "Enterococcus faecalis [4]", "value": 40.4, "unit": "mm2"}]}]}
